Source: ChEMBL document CHEMBL2321713 (Bioorg Med Chem, 2013)

What was measured:
[1] = biological target: T1, Melatonin receptor type 1B (Homo sapiens, UniProt P49286); assay: Agonist activity at human MT2 receptor expressed in CHO cells coexpressing Galpha protein 16z25 assessed as increase in calcium mobilization measured for 3 mins by FLIPR assay; format: functional, cell-based
T1 sequence (P49286 whole entry): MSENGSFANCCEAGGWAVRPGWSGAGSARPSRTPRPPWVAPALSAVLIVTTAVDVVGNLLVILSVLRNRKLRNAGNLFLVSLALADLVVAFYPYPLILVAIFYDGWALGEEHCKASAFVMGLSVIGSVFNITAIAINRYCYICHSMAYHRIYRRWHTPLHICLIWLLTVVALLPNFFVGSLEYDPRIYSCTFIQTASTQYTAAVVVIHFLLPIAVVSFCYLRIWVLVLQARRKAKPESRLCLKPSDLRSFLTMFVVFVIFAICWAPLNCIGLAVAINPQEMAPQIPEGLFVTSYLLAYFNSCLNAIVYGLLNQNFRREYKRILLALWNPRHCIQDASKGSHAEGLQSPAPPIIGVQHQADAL
How it was run: (§1)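 CHO cells stably expressing human MT1 or MT2 with chimeric Gα16z25 were seeded in growth medium the day before. Fluorescence at 488 nm excitation was followed for 3 min after agonist addition.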

Homo sapiens [2] = organism: Homo sapiens; assay: Selectivity ratio of EC50 for human MT1 receptor to EC50 for human MT2 receptor
How it was run: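 Ca2+ mobilization (FLIPR) in CHO clonal lines stably co-expressing hMT1 or hMT2 with chimeric Gα16z25. Cells seeded a day before, loaded with 2 µM Fluo-4 in HBSS (pH 7.5) with 2.5 mM probenecid, 1 h, 37 °C. Fluorescence read 3 min after agonist addition, excitation 488 nm. […] Ratio is MT1 EC50/MT2 EC50.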

Homo sapiens [3] = organism: Homo sapiens; assay: Selectivity ratio of Ki for human MT1 receptor to Ki for human MT2 receptor
How it was run: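 Whole-cell competition binding on CHO cells stably expressing hMT1 or hMT2, 1.5×10^5 cells per tube. Incubated 60 min at 4 °C, then filtered through GF/C and counted. Means of duplicate experiments. Ratio is MT1 Ki/MT2 Ki.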

Liver microsomes [4] = assay: Drug metabolism in rat liver microsomes assessed as C3'-demethylation after 30 mins by LC-UV/MS analysis; format: ADME, Microsome; conditions: 0.5 h
How it was run: (§2)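 Rat or human liver microsomes (20 mg protein/ml suspension) were added to start reactions after test compound (1 mM stock) in 50 mM Tris-Cl pH 7.4 with MgCl2 was pre-incubated 30 min at 37 °C. Incubation ran 30 min at 37 °C, shaken in air. Reactions were quenched with ice-cold dichloromethane plus internal standards. Metabolites were separated on C18 (acetonitrile/water gradient 40→60%) and identified by positive-mode MS.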

[5] = biological target: T2, Melatonin receptor type 1A (Homo sapiens, UniProt P48039); assay: Displacement of [3H]melatonin from human MT1 receptor expressed in CHO cells after 60 mins by microbeta scintillation method; format: cell-based
T2 sequence (P48039 whole entry): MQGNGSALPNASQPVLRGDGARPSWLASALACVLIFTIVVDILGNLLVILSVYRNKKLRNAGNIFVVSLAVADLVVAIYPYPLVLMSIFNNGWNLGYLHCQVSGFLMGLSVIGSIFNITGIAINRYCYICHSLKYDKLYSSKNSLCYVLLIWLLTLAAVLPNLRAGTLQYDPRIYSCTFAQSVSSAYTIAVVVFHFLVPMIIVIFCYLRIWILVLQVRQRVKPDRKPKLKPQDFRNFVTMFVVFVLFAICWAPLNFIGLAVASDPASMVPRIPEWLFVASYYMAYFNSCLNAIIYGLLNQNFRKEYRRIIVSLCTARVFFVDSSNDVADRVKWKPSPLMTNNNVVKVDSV

Liver microsomes [6] = assay: Drug metabolism in human liver microsomes assessed as C3'-demethylation after 30 mins by LC-UV/MS analysis; format: ADME, Microsome; conditions: 0.5 h; how it was run: as §2
Liver microsomes [7] = assay: Drug metabolism in human liver microsomes assessed as aromatic ring hydroxylation after 30 mins by LC-UV/MS analysis; format: ADME, Microsome; conditions: 0.5 h; how it was run: as §2
Liver microsomes [8] = assay: Drug metabolism in rat liver microsomes assessed as C3-demethylation after 30 mins by LC-UV/MS analysis; format: ADME, Microsome; conditions: 0.5 h; how it was run: as §2
[9] = Elimination half life in human liver microsomes by HPLC/MS analysis; format: ADME, Microsome; conditions: read-out: beta t1/2
How it was run: (§3)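 Rat or human liver microsomal incubations at 37 °C were analysed for percent parent remaining over incubation time. k is the slope of the linear regression of ln(% remaining) versus time, and t1/2 = 0.693/k. In vitro intrinsic clearance was derived from t1/2 and used to predict hepatic clearance.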

[10] = Elimination half life in rat liver microsomes by HPLC/MS analysis; format: ADME, Microsome; conditions: read-out: beta t1/2; how it was run: as §3
[11] = biological target: T2, Melatonin receptor type 1A; assay: Agonist activity at human MT1 receptor expressed in CHO cells coexpressing Galpha protein 16z25 assessed as increase in calcium mobilization measured for 3 mins by FLIPR assay; format: functional, cell-based; how it was run: as §1
[12] = Intrinsic clearance in human liver microsomes after 30 mins by HPLC/MS analysis; format: ADME, Microsome; conditions: read-out: CLH; how it was run: as §3
Liver microsomes [13] = assay: Drug metabolism in rat liver microsomes assessed as aromatic ring hydroxylation after 30 mins by LC-UV/MS analysis; format: ADME, Microsome; conditions: 0.5 h; how it was run: as §2
Liver microsomes [14] = assay: Drug metabolism in human liver microsomes assessed as C3-demethylation after 30 mins by LC-UV/MS analysis; format: ADME, Microsome; conditions: 0.5 h; how it was run: as §2
[15] = biological target: T1, Melatonin receptor type 1B; assay: Displacement of [3H]melatonin from human MT2 receptor expressed in CHO cells after 60 mins by microbeta scintillation method; format: cell-based
[16] = Intrinsic clearance in rat liver microsomes after 30 mins by HPLC/MS analysis; format: ADME, Microsome; conditions: read-out: CLH; how it was run: as §3

Work on `CCC(=O)NCCCc1cc(OC)ccc1C#Cc1cccc(OC)c1` yielded an EC50 [1] of 0.11 nM, a Ratio EC50 (Homo sapiens [2]) of 77 and a Ratio Ki (Homo sapiens [3]) of 527. For the same compound, the Drug metabolism (Liver microsomes [4]) was “Active”, the Ki [5] was 38.2 nM and the Drug metabolism (Liver microsomes [6]) was “Active”. For the same compound, the Drug metabolism (Liver microsomes [7]) was “Active”, the Drug metabolism (Liver microsomes [8]) was “Active” and the half-life [9] was 18.3 min. For the same compound, the half-life [10] was 21.7 min, the EC50 [11] was 8.38 nM and the CLint scaled [12] was 102 mL/min/kg. For the same compound, the Drug metabolism (Liver microsomes [13]) was “Active”, the Drug metabolism (Liver microsomes [14]) was “Active” and the Ki [15] was 0.073 nM. It also gave a CLint scaled [16] of 115 mL/min/kg.

For `CCC(=O)NCCCc1cc(OC)ccc1OCc1cccc(OC)c1`, the EC50 [1] was 0.05 nM, the Ratio EC50 (Homo sapiens [2]) was 181 and the Ratio Ki (Homo sapiens [3]) was 417. It also gave a Ki [5] of 121 nM, a half-life [9] of 5.5 min and a half-life [10] of 9.5 min. It also gave an EC50 [11] of 9.03 nM, a CLint scaled [12] of 340 mL/min/kg and a Ki [15] of 0.291 nM. The CLint scaled [16] was 262 mL/min/kg.

With `CCC(=O)NCCCc1cc(OC)ccc1CCc1cccc(OC)c1` the EC50 [1] was 0.024 nM, the Ratio EC50 (Homo sapiens [2]) was 679 and the Ratio Ki (Homo sapiens [3]) was 40. The Drug metabolism (Liver microsomes [4]) was “Active”, the Ki [5] was 22.2 nM and the Drug metabolism (Liver microsomes [6]) was “Active”. For the same compound, the Drug metabolism (Liver microsomes [7]) was “Active”, the Drug metabolism (Liver microsomes [8]) was “Active” and the half-life [9] was 5.1 min. It also gave a half-life [10] of 8.3 min, an EC50 [11] of 16.3 nM and a CLint scaled [12] of 367 mL/min/kg. For the same compound, the Drug metabolism (Liver microsomes [13]) was “Active”, the Drug metabolism (Liver microsomes [14]) was “Active” and the Ki [15] was 0.55 nM. It also gave a CLint scaled [16] of 301 mL/min/kg.

Compound `CCC(=O)NCCCc1cc(OC)ccc1Cc1cccc(OC)c1` has an EC50 [1] of 0.24 nM, a Ratio EC50 (Homo sapiens [2]) of 171 and a Ratio Ki (Homo sapiens [3]) of 12. For the same compound, the Drug metabolism (Liver microsomes [4]) was “Active”, the Ki [5] was 39.5 nM and the Drug metabolism (Liver microsomes [6]) was “Active”. The Drug metabolism (Liver microsomes [7]) was “Active”, the Drug metabolism (Liver microsomes [8]) was “Active” and the half-life [9] was 6 min. It also gave a half-life [10] of 8.6 min, an EC50 [11] of 41.6 nM and a CLint scaled [12] of 312 mL/min/kg. The Drug metabolism (Liver microsomes [13]) was “Active”, the Drug metabolism (Liver microsomes [14]) was “Active” and the Ki [15] was 3.39 nM. For the same compound, the CLint scaled [16] was 290 mL/min/kg.

With `CCC(=O)NCCCc1cc(OC)ccc1-c1cccc(OC)c1` the EC50 [1] was 0.2 nM, the Ratio EC50 (Homo sapiens [2]) was 14 and the Ratio Ki (Homo sapiens [3]) was 96. The Drug metabolism (Liver microsomes [4]) was “Active”, the Ki [5] was 32.7 nM and the Drug metabolism (Liver microsomes [6]) was “Active”. For the same compound, the Drug metabolism (Liver microsomes [7]) was “Active”, the Drug metabolism (Liver microsomes [8]) was “Active” and the half-life [9] was 5.3 min. The half-life [10] was 7.5 min, the EC50 [11] was 2.94 nM and the CLint scaled [12] was 353 mL/min/kg. The Drug metabolism (Liver microsomes [13]) was “Active”, the Drug metabolism (Liver microsomes [14]) was “Active” and the Ki [15] was 0.339 nM. The CLint scaled [16] was 333 mL/min/kg.

Compound `COc1ccc2[nH]cc(CCNC(C)=O)c2c1` [MELATONIN] has a half-life [9] of 73.2 min, a half-life [10] of 75.3 min and a CLint scaled [12] of 25.5 mL/min/kg. The CLint scaled [16] was 33.1 mL/min/kg.
